Screens as filed in PubChem.
HSF1 inhib: HSF1 inhibitors in luciferase reporter cells, primary screen, cell-based, NIH3T3, luminescence; NIH3T3-HGL HSE-luciferase, MG132-induced, luminescence 8 h; hits give low values; AID 2098, 2009; activity change, negative = inhibition, % at 7.5 µM (by protocol); actives 0.77% (n = 300,000);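 active means more than half of replicate wells show activity change below -50%, luminescence cut by over half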;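 further: luciferase reports HSF-1 transcriptional activity via heat shock element; 0% = median of DMSO wells and -100% = zero luminescence signal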
HSF-1 act: HSF-1 activators, primary screen, NIH3T3-HGL cells, MG132 stress, luminescence, single point | activation, % at 9 µM | actives 1.7% (n = 300,000) | NIH3T3-HGL HSF-1 luciferase reporter, 8 h; 100% = twice DMSO control signal | AID 504408, 2011;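 active means mean replicate activation of at least 50% with a set share of replicates each reaching 50%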;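 further: 0% = median of the neutral control wells and 100% = twice that signal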
Rad51 HR inh: human RAD51 strand exchange inhibitors, primary screen, biochemical, fluorescence; DNA repair protein RAD51 homolog 1 (Homo sapiens), Q06609; hRad51 DNA strand exchange, fluorescence dequenching; inhibition, % at 10 µM; actives 0.085% (n = 200,000); AID 1385, 2008;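 active means inhibition above 40% at the single screening dose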;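 further: 0% = DMSO control wells and 100% = blanks with heterologous ssDNA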
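Read-out basis: percent inhibition relative to plate controls and blanks / Assay system: human Rad51 nucleoprotein filaments preassembled on unlabelled ssDNA / Timing: filaments 15 min 37 °C, then compound 30 min / Control set: per-plate controls and blanks / Technique: fluorescence dequenching at 485/520 nm / Compound: 10 µM final, single point / Also added: Fluorescein- and BHQ1-tagged 47-mer duplex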
Hsp70 activator: Hsp70 transcriptional activators, primary screen, cell-based, HeLa, Hsp70 promoter luciferase, luminescence, 10 µM | HeLa Hsp70 promoter luciferase reporter; scaled: vehicle 0, proteasome-inhibitor control 100% | activation, % at 10 µM | actives 0.04% (n = 200,000);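 active means activation above the mean across all tested compounds plus 3 SD, cutoff set per campaign, cut at about 5.5% in these data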;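 further: 100% = MG132 at 30 µM as the positive control and 0% = DMSO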
MDM2 E3 inh: MDM2-luciferase reporter signal enhancers, primary screen, MDM2 E3 ligase inhibitor project, cell-based, luminescence, 1536-well; E3 ubiquitin-protein ligase Mdm2 (Homo sapiens), Q00987; cell-based MDM2 ubiquitination luciferase reporter, 2 h; 0 = plate control, 100 = twice control, blank-subtracted; signal enhancement, % at 5 µM; actives 0.11% (n = 210,000);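 active means signal enhancement of 30% or more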;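 further: luminescence tracks abundance of the self-degrading MDM2-luciferase fusion protein; higher signal means inhibition of MDM2 E3 ligase activity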
Target sequence (Q00987 whole entry, looked up, the tested form may be a part): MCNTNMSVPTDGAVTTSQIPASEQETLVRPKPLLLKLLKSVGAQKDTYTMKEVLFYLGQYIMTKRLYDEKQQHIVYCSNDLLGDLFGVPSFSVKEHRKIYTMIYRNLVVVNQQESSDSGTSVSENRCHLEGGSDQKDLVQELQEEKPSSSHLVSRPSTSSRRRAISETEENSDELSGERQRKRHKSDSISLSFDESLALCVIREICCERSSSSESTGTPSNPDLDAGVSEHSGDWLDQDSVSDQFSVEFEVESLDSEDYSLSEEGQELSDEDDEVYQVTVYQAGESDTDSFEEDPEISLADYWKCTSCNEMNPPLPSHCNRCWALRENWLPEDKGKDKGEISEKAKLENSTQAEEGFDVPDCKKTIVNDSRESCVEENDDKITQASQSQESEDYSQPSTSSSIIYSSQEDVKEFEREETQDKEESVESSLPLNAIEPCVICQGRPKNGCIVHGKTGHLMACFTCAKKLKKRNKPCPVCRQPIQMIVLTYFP
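Test system: stable mammalian line carrying autodegrading MDM2–luciferase fusion reporter; quantity: 2000 cells in each well; times: 4 h cell settling then 2 h compound exposure, 37 °C; detection: luminescence with SteadyLite reagent, 15 min at room temperature; evaluation: percent signal gain over controls, blank-subtracted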
HSV augment: enhancers of HSV replication in host cells, fold increase, host cell viability; HSV replication augmentation in cells; maximum fold increase; actives 0.005% (n = 220,000); in the data active means maximum fold increase above about 1.5; tested in PC3 cells
* marks the source's active call; other numbers are inactive results; i = inactive; x = no result shown. Most compounds without a hit are left out; they make up all but 2.6% or so of the library.

SMILES	HSF1 inhib	HSF-1 act	Rad51 HR inh	Hsp70 activator	MDM2 E3 inh	HSV augment
CCC1CN(S(=O)(=O)c2cc(-c3cc(C)no3)ccc2OC)c2cc(C)ccc2O1 (stereo not drawn)	10	-3	x	x	x	x
O=C(O)COc1ccccc1/C=N/NC(=O)CSc1nc2ccccc2s1	4	-19	12	x	-7	i
CCc1cccc(NC(=O)c2cccc(S(=O)(=O)N3CCN(C)CC3)c2)c1	33	78*	x	x	x	x
CS(=O)(=O)c1ncc(Cl)c(C(=O)Nc2ccc(OC(F)F)cc2)n1	-91*	-91	x	x	x	x
Cc1ccc(NC(=O)c2nc(S(=O)(=O)Cc3ccccc3)ncc2Cl)cc1	-95*	-96	x	x	x	x
Cc1ccc(S(=O)(=O)N(C)C)cc1NC(=O)c1cc(=O)c2ccccc2o1	1	-9	x	x	x	x
COc1ccc(N(CCCN2C(=O)c3cccc4cccc(c34)C2=O)C(=O)c2ccncc2)cc1	-1	-4	0	0	-7	i
O=c1c(Br)c(N2CCCC2)cnn1-c1ccccc1	8	27	3	0	-22	i
CCOC(=O)c1c(C)[nH]c(C)c1S(=O)(=O)NCC(=O)Nc1ccccn1	-5	10	x	x	x	x
CN(C(=O)c1cc(COc2ccc(F)c(F)c2)on1)C1CCOC1 (stereo not drawn)	9	6	x	x	x	x
O=C(c1ccco1)N(Cc1cc2ccccc2[nH]c1=O)C1CCCCC1	-82*	-85	-7	0	1	i
C=CCN1C(=O)C(Cc2ccc(OCC)cc2)S/C1=N\N=C\c1cccs1 (stereo not drawn)	19	56*	-4	0	x	i
CCC(C)(C)NC(=O)C(c1ccccc1Cl)N(C(=O)CCC(=O)Nc1cc(C)on1)c1ccc(NC(C)=O)cc1 (stereo not drawn)	-8	-3	x	x	x	x
C(=N\Nc1ccccn1)/c1c[nH]c2ccccc12	177	251*	x	x	10	i
COC(=O)N/N=C/c1cc(Cl)cc(Cl)c1OCc1ccc(F)cc1	3	19	3	0	-1	i
O=c1c2cc(Cl)ccc2[nH]c(=S)n1Cc1ccco1	0	-2	2	0	-5	i
CCOc1ccc(OCc2ccc(C(=O)N3CCCCC3)o2)cc1	3	-3	x	x	x	x
Cc1ccc(CNC(=O)COc2ccc(C)nc2[N+](=O)[O-])cc1	-1	-3	28	0	-2	i
COc1ccc2c(c1)CC/C(=C/c1cc(OC)c(OC)c(OC)c1)C2=O	3	-15	13	0	-11	i
C(=N\N=C\c1ccccn1)/c1ccccn1	-7	-13	x	x	x	x
N#Cc1c(N)nc(SCc2ccncc2)c(C#N)c1-c1cccs1	-68*	-70	12	0	-10	i
COc1ccc(NC(=O)Cc2ccc(Cl)c(Cl)c2)cn1	3	16	2	0	-4	i
CC1Sc2ccc(C(=O)Nc3ccccc3OC(F)F)cc2NC1=O (stereo not drawn)	16	15	x	x	x	x
COc1ccc(N2CCN(C(=O)Cc3ccc(C)cc3)CC2)cc1	12	39	x	x	x	x
CSc1cccc(NC(=S)N2CCC(N(C)C3CCCC3)CC2)c1	-73*	-79	13	0	1	i
SMILES	HSF1 inhib	HSF-1 act	Rad51 HR inh	Hsp70 activator	MDM2 E3 inh	HSV augment
CCOC(=O)c1c(NC(=O)c2nn(CC)cc2Br)c(C#N)nn1-c1ccccc1	24	52*	2	0	-13	i
COC(=O)Cc1ccc2sc(-c3ccccc3)nc2c1	30	61*	-3	0	-58	i
Cc1csc(NC(=O)/C=C/c2ccco2)n1	24	57*	-5	0	-20	i
O=C(CCC1CCCC1)N=C1SC2CS(=O)(=O)CC2N1c1ccccc1F (stereo not drawn)	19	64*	x	x	x	x
c1ccc(CSc2nnc(-c3cccs3)o2)cc1	15	11	-2	0	-18	i
COc1ccc(C(=O)NCc2ccc(-c3nc4ccccc4s3)cc2)cc1	24	60*	-6	0	2	i
CCOC(=O)/C=C(/C)N1N=C(c2ccc(OC)cc2)CC1c1cccc([N+](=O)[O-])c1 (stereo not drawn)	26	59*	x	0	1	i
CC(=O)N1c2ccc(S(=O)(=O)N3CCCC3)cc2CC1C(=O)NCc1ccc(N(C)C)cc1 (stereo not drawn)	18	57*	x	x	x	x
O=C(O)c1ccc(/C=N/Nc2ccc(C(F)(F)F)cn2)cc1	20	52*	4	0	-17	i
Cc1nn(C(C)(C)C)c(C)c1/C=N/OC(=O)Nc1ccc(Cl)c(Cl)c1	-95*	-96	5	x	-87	i
CCCCc1ccc(-c2ccc(Br)cc2)nc1	21	58*	2	0	-43	i
Cc1ccc(C(=O)O/N=C(\N)c2ccccn2)cc1	-81*	-84	x	x	x	x
Cc1ccc(C(=O)Nc2nc(=O)[nH]s2)cc1	1	11	-1	1	-14	i
CCOc1ccc(N2C(=O)CC(Sc3nc(CC(C)C)ccc3C#N)C2=O)cc1 (stereo not drawn)	x	x	-9	0	-8	i
Cc1ccccc1-c1nc2sc3c(c2c(=O)n1N)CCCC3	-60*	-69	-5	0	x	i
CC(=O)N1CCCc2cc(S(=O)(=O)NC(C(=O)NC3CCCCC3)C(C)C)ccc21 (stereo not drawn)	9	34	x	0	-9	i
CCC1CSC(Nc2ccc(C(=O)/C=C/c3cccc(C)c3)cc2)=N1 (stereo not drawn)	53	75*	-8	0	-11	i
COc1ccccc1/C=N/NC(=Nc1ccc(C)cc1)c1nc2ccccc2s1	-6	4	x	0	-41	x
CC(C)(C)OC(=O)N1CSC[C@H]1C(=O)NC[C@H](CC(=O)O)c1ccc(Cl)cc1	39	82*	x	x	x	x
CCOc1ccc(OCC(=O)N(CCC2=CCCCC2)c2c(N)n(Cc3ccccc3)c(=O)[nH]c2=O)cc1	-1	4	x	x	x	x
Cc1cccc(C(=O)NC(=S)NNC(=O)c2ccccc2Cl)c1	-86*	-89	3	0	13	i
CC1CN(C(=O)c2ccc(COc3ccc(C(C)C)cc3)o2)CC(C)O1 (stereo not drawn)	31	60*	7	0	4	i
CC(C)c1ccccc1NC(=O)COC(=O)/C=C/c1cccc([N+](=O)[O-])c1	9	12	-2	0	-9	i
O=C(/C=C/c1cccc(O)c1)c1ccc(N2CCOCC2)cc1	61	74*	-3	x	-12	i
O=C(O)c1ccc(S(=O)(=O)/N=C2\C=C(Nc3ccccc3F)C(=O)c3ccccc32)cc1	51	65*	x	x	x	x
Cc1ccc(C(NC(=O)NCCCN2CCOCC2)=C(Cl)Cl)cc1F	31	69*	-9	0	-15	i
